Laboratory results: ChEMBL document CHEMBL3585265, “Bacteria-Derived Compatible Solutes Ectoine and 5α-Hydroxyectoine Act as Intestinal Barrier Stabilizers to Ameliorate Experimental Inflammatory Bowel Disease” (J Nat Prod, 2015)
Activity calls are given as the source filed them. No cut-off for these calls is given here.

Assays:
Rattus norvegicus [1] = experiment: Anti-colitis activity in Wistar rat assessed as reduction of TNBS-induced ulcerative area at 50 to 300 mg/kg, po qd administered for 1 week starting 48 hrs post TNBS induction (reference value: 4.9 cm2); format: functional
In short: (§1)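 Male Wistar rats (150–200 g) were fasted 36 h, then given 100 mg/kg TNBS in 0.25 mL 50% ethanol rectally under light ether, with the catheter tip 8 cm from the anus. Oral dosing was in 1 mL per 200 g rat. Rats were killed 24 h after the last dose. Body weight was taken before induction and before necropsy. Ulcer area in the distal 8 cm colon was measured planimetrically (cm2). Colon mass index is colon weight/body weight (mg/g). Mean of ≥6 animals ± SEM.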

Rattus norvegicus [2] = experiment: Anti-colitis activity in Wistar rat assessed as reduction of TNBS-induced colon mass index at 50 mg/kg, po qd administered for 1 week starting 48 hrs post TNBS induction (reference value: 7.9 mg/g); format: functional; in short: as §1
Rattus norvegicus [3] = experiment: Anti-colitis activity in Wistar rat assessed as suppression of TNBS-induced colonic IL-1beta level at 50 to 100 mg/kg, po qd administered for 1 week starting 48 hrs post TNBS induction by ELISA; format: functional, organism-based
In short: (§2)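 TNBS colitis in male Wistar rats: 100 mg/kg TNBS in 0.25 mL 50% ethanol, instilled 8 cm into the colon after a 36 h fast. Oral dosing in 1 mL per 200 g rat. Rats were killed 24 h after the last dose. The distal 8 cm colon was rinsed in ice-cold saline and homogenized 10% (w/v) in ice-cold bidistilled water. Mean of ≥6 animals ± SEM.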

Rattus norvegicus [4] = experiment: Anti-colitis activity in Wistar rat assessed as suppression of TNBS-induced body weight reduction at 50 to 300 mg/kg, po qd administered for 1 week starting 48 hrs post TNBS induction; format: functional, organism-based; in short: as §1
Rattus norvegicus [5] = experiment: Anti-colitis activity in Wistar rat assessed as reduction of TNBS-induced myeloperoxidase activity at 50 mg/kg, po qd administered for 1 week starting 48 hrs post TNBS induction by spectrophotometric analysis; format: functional, organism-based; in short: as §2
Rattus norvegicus [6] = experiment: Anti-colitis activity in Wistar rat assessed as suppression of TNBS-induced reduction of colonic GSH level at 50 to 300 mg/kg, po qd administered for 1 week starting 48 hrs post TNBS induction by spectrophotometric analysis; format: functional, organism-based
In short: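 TNBS colitis in male Wistar rats: 100 mg/kg TNBS in 0.25 mL 50% ethanol given rectally. Colon was taken 24 h after the last oral dose and homogenized 10% (w/v) in ice-cold water. Homogenate was deproteinized with ice-cold 5% sulfosalicylic acid and spun at 3000 rpm for 20 min; GSH was read spectrophotometrically in the supernatant. Mean of ≥6 animals ± SEM.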

Rattus norvegicus [7] = experiment: Anti-colitis activity in Wistar rat assessed as suppression of TNBS-induced colonic TNF-alpha level at 50 to 100 mg/kg, po qd administered for 1 week starting 48 hrs post TNBS induction by ELISA; format: functional, organism-based; in short: as §2
Rattus norvegicus [8] = experiment: Anti-colitis activity in Wistar rat assessed as suppression of TNBS-induced fecal calprotectin level at 100 mg/kg, po qd administered for 1 week starting 48 hrs post TNBS induction by ELISA; format: functional, organism-based
In short: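 Feces were collected before sacrifice from 4 randomly chosen TNBS-colitis rats per group, suspended 1:10 in extraction buffer and incubated 90 min at room temperature. Calprotectin (S100A8/S100A9) was measured by ELISA, with samples incubated 90 min at room temperature. Samples were run in duplicate and medians taken.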

Rattus norvegicus [9] = experiment: Anti-colitis activity in Wistar rat assessed as suppression of TNBS-induced reduction of colonic GSH level at 300 mg/kg, po qd administered for 1 week starting 48 hrs post TNBS induction by spectrophotometric analysis; format: functional, organism-based
In short: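 Colitis induced rectally with 100 mg/kg TNBS in 50% ethanol; oral dosing daily for 1 week from 48 h later. Colon homogenate (10% w/v, ice-cold water) deproteinized with ice-cold 5% sulfosalicylic acid, centrifuged 3000 rpm 20 min; supernatant used for spectrophotometric reduced glutathione estimation. n ≥ 6, mean ± SEM.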

Rattus norvegicus [10] = experiment: Toxicity in Wistar rat assessed as decrease in Hsp70 level at 300 mg/kg, po qd administered for 1 week starting 48 hrs post TNBS induction by ELISA; format: organism-based; conditions: in vivo; in short: as §2
Rattus norvegicus [11] = experiment: Anti-colitis activity in Wistar rat assessed as reduction of TNBS-induced colon mass index at 300 mg/kg, po qd administered for 1 week starting 48 hrs post TNBS induction; format: functional, organism-based
In short: (§3)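 Adult male Wistar rats (150−200 g), fasted 36 h, received 0.25 mL 50% (v/v) ethanol containing 100 mg/kg TNBS, instilled 8 cm into colon under light ether. Oral dosing (water vehicle, 1 mL per 200 g) once daily for 1 week from 48 h; sacrifice 24 h after last dose. Body weight recorded before induction and before necropsy. Distal 8 cm colon weighed; mass index as mg/g body weight. n ≥ 6, mean ± SEM.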

Rattus norvegicus [12] = experiment: Anti-colitis activity in Wistar rat assessed as suppression of TNBS-induced body weight reduction at 300 mg/kg, po qd administered for 1 week starting 48 hrs post TNBS induction; format: functional, organism-based; in short: as §3
Rattus norvegicus [13] = experiment: Toxicity in Wistar rat assessed as effect on TNF-alpha level at 100 mg/kg, po qd administered for 1 week by ELISA; format: organism-based; conditions: in vivo, 168 h
In short: (§4)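 Normal male Wistar rats (150–200 g) underwent the same rectal procedure with saline in place of TNBS. They received water or 100 mg/kg compound orally once daily for 1 week and were killed 24 h after the last dose. The distal 8 cm colon was weighed and homogenized 10% (w/v) in ice-cold bidistilled water. Body weight was taken before instillation and before necropsy.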

Rattus norvegicus [14] = experiment: Toxicity in Wistar rat assessed as effect on colonic GSH level at 100 mg/kg, po qd administered for 1 week by spectrophotometric analysis; format: organism-based, Colon; conditions: in vivo, 168 h; in short: as §4
Rattus norvegicus [15] = experiment: Toxicity in Wistar rat assessed as effect on colon mass index at 100 mg/kg, po qd administered for 1 week; format: organism-based; conditions: in vivo, 168 h; in short: as §4
Rattus norvegicus [16] = experiment: Toxicity in Wistar rat assessed as effect on body weight at 100 mg/kg, po qd administered for 1 week; format: organism-based; conditions: in vivo, 168 h; in short: as §4
Rattus norvegicus [17] = experiment: Toxicity in Wistar rat assessed as decrease in Hsp70 level at 100 mg/kg, po qd administered for 1 week by ELISA; format: organism-based; conditions: in vivo, 168 h; in short: as §4
Rattus norvegicus [18] = experiment: Toxicity in Wistar rat assessed as decrease in Hsp70 level at 50 to 300 mg/kg, po qd administered for 1 week starting 48 hrs post TNBS induction by ELISA; format: organism-based; conditions: in vivo; in short: as §2
Rattus norvegicus [19] = experiment: Toxicity in Wistar rat assessed as effect on myeloperoxidase activity at 100 mg/kg, po qd administered for 1 week by spectrophotometric analysis; format: organism-based; conditions: in vivo, 168 h; in short: as §4
Rattus norvegicus [20] = experiment: Toxicity in Wistar rat assessed as effect on IL-1beta level at 100 mg/kg, po qd administered for 1 week by ELISA; format: organism-based; conditions: in vivo, 168 h; in short: as §4
Rattus norvegicus [21] = experiment: Toxicity in Wistar rat assessed as effect on colonic ICAM1 level at 100 mg/kg, po qd administered for 1 week by ELISA; format: organism-based, Colon; conditions: in vivo, 168 h; in short: as §4
Rattus norvegicus [22] = experiment: Anti-colitis activity in Wistar rat assessed as suppression of TNBS-induced colonic IL-1beta level at 50 to 300 mg/kg, po qd administered for 1 week starting 48 hrs post TNBS induction by ELISA; format: functional, organism-based
In short: (§5)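 TNBS/ethanol colitis in male Wistar rats, as described; oral once-daily treatment for 1 week beginning 48 h post-induction, sacrifice 24 h after final dose. Distal 8 cm colon excised, rinsed in ice-cold saline, homogenized 10% (w/v) in ice-cold bidistilled water; aliquot assayed for TNF-α and IL-1β by ELISA. At least 6 animals per group, mean ± SEM.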

Rattus norvegicus [23] = experiment: Anti-colitis activity in Wistar rat assessed as reduction of TNBS-induced colon mass index at 100 mg/kg, po qd administered for 1 week starting 48 hrs post TNBS induction (reference value: 7.9 mg/g); format: functional; in short: as §1
Rattus norvegicus [24] = experiment: Anti-colitis activity in Wistar rat assessed as suppression of TNBS-induced colonic TNF-alpha level at 50 to 300 mg/kg, po qd administered for 1 week starting 48 hrs post TNBS induction by ELISA; format: functional, organism-based; in short: as §5
Rattus norvegicus [25] = experiment: Anti-colitis activity in Wistar rat assessed as reduction of TNBS-induced myeloperoxidase activity at 100 mg/kg, po qd administered for 1 week starting 48 hrs post TNBS induction by spectrophotometric analysis; format: functional, organism-based

SMILES	Activity (Rattus norvegicus [1]) [cm2]	Activity (Rattus norvegicus [4])	Activity (Rattus norvegicus [6])	Activity (Rattus norvegicus [8])	Activity (Rattus norvegicus [13])	Activity (Rattus norvegicus [14])	Activity (Rattus norvegicus [15])	Activity (Rattus norvegicus [16])	Activity (Rattus norvegicus [17])	Activity (Rattus norvegicus [18])	Activity (Rattus norvegicus [19])	Activity (Rattus norvegicus [20])	Activity (Rattus norvegicus [21])	also measured
CC1=N[C@H](C(=O)O)[C@@H](O)CN1	1.3	Active	inactive	Active	–	–	–	–	–	–	–	–	–	Activity (Rattus norvegicus [2]): 4 mg/g; Activity (Rattus norvegicus [3]): Active; Activity (Rattus norvegicus [5]): Active; Activity (Rattus norvegicus [7]): Active
O=C(O)c1cc(/N=N/c2ccc(S(=O)(=O)Nc3ccccn3)cc2)ccc1O [SULFASALAZINE]	–	–	–	–	–	–	–	–	–	–	–	–	–	Activity (Rattus norvegicus [9]): inactive; Activity (Rattus norvegicus [10]): Toxic; Activity (Rattus norvegicus [11]): Active; Activity (Rattus norvegicus [12]): Active
CC1=NC[C@H](O)[C@@H](C(=O)O)N1	–	–	–	–	Non-toxic	Non-toxic	Non-toxic	Non-toxic	Toxic	Toxic	Non-toxic	Non-toxic	Non-toxic	–
CC1=N[C@H](C(=O)O)CCN1	1.2	Active	inactive	Active	Non-toxic	Non-toxic	Non-toxic	Non-toxic	Toxic	Toxic	Non-toxic	Non-toxic	Non-toxic	Activity (Rattus norvegicus [22]): Active; Activity (Rattus norvegicus [23]): 4.3 mg/g; Activity (Rattus norvegicus [24]): Active; Activity (Rattus norvegicus [25]): Active
